Experimental data: publication PMC11696124 (Nature Communications, 2025)
Substitutions are numbered along the chain they refer to.

Columns and labels:
Human Clint = type: in vitro ADME; details: hepatocytes
APOL1 G1 [1] = target: T1, APOL1 G1 (Homo sapiens, UniProt O14791, I384M/M228I/R255K/S342G); assay: Thallium flux assay, tet-inducible HEK293 APOL1 G1; type: cell-based
T1 sequence (O14791 28-398 M228I/R255K/S342G/I384M): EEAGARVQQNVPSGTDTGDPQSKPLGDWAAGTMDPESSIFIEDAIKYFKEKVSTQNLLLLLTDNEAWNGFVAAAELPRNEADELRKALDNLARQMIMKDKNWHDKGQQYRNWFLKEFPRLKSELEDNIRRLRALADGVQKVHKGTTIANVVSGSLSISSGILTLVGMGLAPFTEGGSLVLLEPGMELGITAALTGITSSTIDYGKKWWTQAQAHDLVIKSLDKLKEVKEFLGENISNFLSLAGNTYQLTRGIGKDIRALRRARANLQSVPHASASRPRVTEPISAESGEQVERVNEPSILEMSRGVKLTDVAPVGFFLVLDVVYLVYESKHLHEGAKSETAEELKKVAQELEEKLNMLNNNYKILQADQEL

Rat Clint = type: in vitro ADME; details: hepatocytes
Rat pharmacokinetics = details: in vivo; for bioavailability: po
LogD7.4 = type: physicochemical; details: pH 7.4
APOL1 G1 [2] = target: T1, APOL1 G1; assay: HEK cell rescue; type: cell-based
APOL1 G2mc mice [3] = details: 3 mg/kg tid; cited from earlier work
APOL1 G0 [4] = target: T2, APOL1 G0 (Homo sapiens, UniProt O14791, M228I/R255K); assay: HEK cell rescue; type: cell-based
T2 sequence (O14791 28-398 M228I/R255K): T1 sequence (O14791 28-398 M228I/R255K/S342G/I384M) with G315S, M357I
Outline: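 HEK293 tet-inducible APOL1 cells in DMEM with 2% tet-free FBS, seeded at 23,400 cells/well and induced with 50 ng/mL tet for 24 h alongside test compound. Dosing was a 10-point 3-fold series from 10 μM, in duplicate. MultiTox reagent was added for 30 min at 37 °C, reading viability (ex 400/em 486) and cytotoxicity (ex 485/em 535). The dead:live ratio was normalized to no-tet (100%) and tet-only (0%) controls before curve fitting.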

APOL1 G0 [5] = target: T2, APOL1 G0; assay: Automated whole-cell patch clamp; type: cell-based
Outline: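 Tet-inducible HEK293 APOL1 G0 cells, induced with 15 ng/mL tet for 16–20 h. Automated whole-cell recording used extracellular NaCl and intracellular CsF, with hole resistance 1.5–2.5 MΩ and a ramp protocol. After 5 min control recording, six test compound concentrations (100 pM–1 μM) were applied for 5 min each. Peak outward current was normalized to control and fitted to a four-parameter variable-slope curve; 8 cells.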

APOL1 G2 [6] = target: T3, APOL1 G2 (Homo sapiens, UniProt O14791, DEL388-389/M228I/R255K); assay: Automated whole-cell patch clamp; type: cell-based
T3 sequence (O14791 with tags, fused parts or gaps M228I/R255K/DEL388-389): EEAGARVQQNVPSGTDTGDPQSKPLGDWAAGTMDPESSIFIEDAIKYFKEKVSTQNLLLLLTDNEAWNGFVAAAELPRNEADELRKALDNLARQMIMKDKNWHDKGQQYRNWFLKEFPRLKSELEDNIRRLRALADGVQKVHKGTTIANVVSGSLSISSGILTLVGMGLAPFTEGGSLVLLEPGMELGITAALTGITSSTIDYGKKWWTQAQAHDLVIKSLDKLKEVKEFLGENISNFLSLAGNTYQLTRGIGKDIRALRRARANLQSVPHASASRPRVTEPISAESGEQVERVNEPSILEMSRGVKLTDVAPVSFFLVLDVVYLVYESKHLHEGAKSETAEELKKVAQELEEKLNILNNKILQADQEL

recombinant APOL1 G0 = target: T4, recombinant APOL1 G0 (Homo sapiens, UniProt O14791); assay: Trypanosome; type: cell-based
T4 sequence (O14791 28-398): T1 sequence (O14791 28-398 M228I/R255K/S342G/I384M) with I201M, K228R, G315S, M357I
Outline: (§1)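 T. b. brucei were grown in modified HMI-9, then plated at 120,000 parasites/well in phenol red/FBS-free medium with Serum Plus, test compound and recombinant APOL1. APOL1 was at a final level killing about 90% of parasites. After 16 h at 37 °C, alamarBlue was added for 2.5 h, read at ex/em 555/585, in duplicate, and fitted to dose–response curves. Experimental replicates: G0 n=1, G1 n=4, G2 n=1.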

recombinant APOL1 G2 = target: T5, recombinant APOL1 G2 (Homo sapiens, UniProt O14791, DEL388-389); assay: Trypanosome; type: cell-based
T5 sequence (O14791 with tags, fused parts or gaps DEL388-389): T3 sequence (O14791 with tags, fused parts or gaps M228I/R255K/DEL388-389) with I201M, K228R
Outline: as §1

recombinant APOL1 G1 = target: T6, recombinant APOL1 G1 (Homo sapiens, UniProt O14791, I384M/S342G); assay: Trypanosome; type: cell-based
T6 sequence (O14791 28-398 S342G/I384M): T1 sequence (O14791 28-398 M228I/R255K/S342G/I384M) with I201M, K228R
Outline: as §1

[7] = tested on: purified, recombinant APOL1; details: cited from earlier work
APOL1 G1 [8] = target: T1, APOL1 G1; assay: Automated whole-cell patch clamp; type: cell-based
APOL1 G2 [9] = target: T7, APOL1 G2 (Homo sapiens, UniProt O14791, DEL388-389/M228I/R255K, cells depend on it); assay: HEK cell rescue; type: cell-based; details: read-out: APOL1 G2 HEK Cell Rescue EC50; HEK293 APOL1 G2; replicates in brackets
T7 sequence (O14791 with tags, fused parts or gaps M228I/R255K/DEL388-389): T3 sequence (O14791 with tags, fused parts or gaps M228I/R255K/DEL388-389)

APOL1 G2 [10] = target: T3, APOL1 G2; assay: Thallium flux assay, tet-inducible HEK293 APOL1 G2; type: cell-based
[11] = cited from earlier work
APOL1 G2mc mice [12] = assay: Prophylactic IFNγ-induced proteinuria model in APOL1 G2 multicopy mice; type: in vivo, mouse; details: 30 mg/kg bid
APOL1 G2sc mice [13] = assay: Kidney histopathology and nephrin immunohistochemistry; type: in vivo, mouse; details: IFNγ plasmid, 30 mg/kg bid
Outline: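 FVB homozygous APOL1 G2 single-copy mice received a hydrodynamic tail-vein injection of 0.3 μg CpG-free murine IFNγ plasmid in saline (volume 10% of body weight). Groups were balanced by day-5 UACR; vehicle or test compound bid started on day 6. The left kidney was formalin-fixed and cut into 3 µm FFPE sections. Nephrin IHC used CC1 retrieval (95 °C, 64 min), antibody 1:1000 for 1 h, and DAB. AI scoring of all glomeruli in one section gave the H-score.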

APOL1 G2sc mice [14] = assay: Therapeutic IFNγ plasmid model in APOL1 G2 single copy mice, UACR; type: in vivo, mouse; details: 30 mg/kg bid from day 6, vs vehicle
Outline: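 Homozygous APOL1 G2 single-copy transgenic mice of both sexes. Proteinuria was induced by a single hydrodynamic tail-vein injection of a CpG-free plasmid encoding murine IFNγ, 0.3 μg total in saline at 10% body weight, given over about 5–10 s. Mice were allocated by day-5 UACR to give matched group means (n = 12 vehicle, 11 treated). Serum IFNγ was measured by immunoassay on days 1, 5, 9 and 14.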

In the case of Cc1cc(F)cc2c(CCC(=O)N[C@H]3CCNC3=O)c(-c3ccc(F)cc3)[nH]c12 [Compound 2, 3-[5-fluoro-2-(4-fluorophenyl)-7-methyl-1H-indol-3-yl]-N-[(3S)-2-oxopyrrolidin-3-yl]propanamide], the hepatocyte CLint (Human Clint) is reported as 15.4 µL/min/1e6 cells, the IC50 (APOL1 G1 [1]) is reported as 40 nM and the hepatocyte CLint (Rat Clint) is reported as 8.2 µL/min/1e6 cells. It also gave a Vd (Rat pharmacokinetics) of 2.1 L/kg, a clearance (Rat pharmacokinetics) of 15 mL/min/kg and a half-life (Rat pharmacokinetics) of 4.1 h. For the same molecule, the bioavailability (Rat pharmacokinetics) was 34%, the logD (LogD7.4) was 2.8 and the EC50 (APOL1 G1 [2]) was 37 nM.

For O=C(CCc1c(-c2ccc(F)cc2)[nH]c2c(F)cc(F)cc12)N[C@@H]1C(=O)NC[C@H]1O [VX-147, 3-[5,7-difluoro-2-(4-fluorophenyl)-1H-indol-3-yl]-N-[(3S,4 R)-4-hydroxy-2-oxo-pyrrolidin-3-yl] propanamide], the “APOL1-dependent proteinuria, prophylactic treatment” value (APOL1 G2mc mice [3]) is given as “reduced APOL1-dependent proteinuria”, the EC50 (APOL1 G0 [4]) is given as 4.3 nM and the IC50 (APOL1 G0 [5]) is given as 2.3 nM. It also gave an IC50 (APOL1 G2 [6]) of 1.1 nM, a hepatocyte CLint (Human Clint) of under 2.5 µL/min/1e6 cells and an IC50 (APOL1 G1 [1]) of 2 nM. For the same molecule, the EC50 (recombinant APOL1 G0) was 2 nM, the EC50 (recombinant APOL1 G2) was 1.2 nM and the EC50 (recombinant APOL1 G1) was 2.1 nM. For the same molecule, the “binding to purified, recombinant APOL1” value [7] was “bind directly”, the hepatocyte CLint (Rat Clint) was 4.7 µL/min/1e6 cells and the Vd (Rat pharmacokinetics) was 0.9 L/kg. It also gave a clearance (Rat pharmacokinetics) of 4.8 mL/min/kg, a half-life (Rat pharmacokinetics) of 2.5 h and a bioavailability (Rat pharmacokinetics) of 57%. For the same molecule, the IC50 (APOL1 G1 [8]) was 1.3 nM, the logD (LogD7.4) was 2.7 and the EC50 (APOL1 G2 [9]) was 2.2 nM. The IC50 (APOL1 G2 [10]) was 1.2 nM, the EC50 (APOL1 G1 [2]) was 2 nM and the reduction in proteinuria ([11]; 13-week clinical trial, patients with two APOL1 risk alleles and proteinuric non-diabetic kidney disease) was 47.6%. The glomerular filtration rate ([11]; 13-week study in 16 individuals) was “stable”.

In the case of Cc1cc(F)cc2c(CCC(=O)N[C@@H]3C(=O)NC[C@H]3O)c(-c3ccc(F)cc3)[nH]c12 [Compound 3, 3-[5-fluoro-2-(4-fluorophenyl)-7-methyl-1H-indol-3-yl]-N-[(3S,4 R)-4-hydroxy-2-oxo-pyrrolidin-3-yl]propanamide], the “APOL1-mediated proteinuria, prophylactic treatment” value (APOL1 G2mc mice [12]) is reported as “able to prevent APOL1-mediated proteinuria”, the hepatocyte CLint (Human Clint) is reported as 6.3 µL/min/1e6 cells and the IC50 (APOL1 G1 [1]) is reported as 4.2 nM. The “microscopic evaluation of kidney tissues” value (APOL1 G2sc mice [13]) was “no microscopic abnormalities or nephrin loss were noted”, the “nephrin H-scores versus no IFNγ control” value (APOL1 G2sc mice [13]) was “comparable” and the hepatocyte CLint (Rat Clint) was 5.1 µL/min/1e6 cells. It also gave a Vd (Rat pharmacokinetics) of 1.4 L/kg, a clearance (Rat pharmacokinetics) of 6 mL/min/kg and a half-life (Rat pharmacokinetics) of 4.2 h. It also gave a bioavailability (Rat pharmacokinetics) of 28%, a logD (LogD7.4) of 2.7 and an EC50 (APOL1 G2 [9]) of 10 nM. The IC50 (APOL1 G2 [10]) was 5.4 nM, the EC50 (APOL1 G1 [2]) was 3.6 nM and the “Percent reduction in UACR AUC Day 6-14” value (APOL1 G2sc mice [14]) was 97%.
